Granule exo inh: LAMP-1 surface exposure blockers, TALL-104 cells – cell-based, flow cytometry, MLPCN library, primary screen; AID 651702, 2012; inhibition, % at 10 µM; TALL-104 LAMP-1 surface exposure; cells stimulated with thapsigargin and PMA; 0.66% of 360,000 active;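 active means inhibition above about 55%, limit read from the data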
Apaf1 inhib: inhibitors of human Apaf-1 apoptosome, primary screen, biochemical, DEVD-Rh110 fluorescence, uHTS; reconstituted apoptosome caspase-3 activity; 0.71% of 330,000 active; Apoptotic protease-activating factor 1 (Homo sapiens), O14727; AID 489030, 2010; inhibition, % at 20 µM; active means inhibition of at least 40% at 20 µM;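 further: plate controls were DMSO wells for no effect and DEVD-CHO caspase inhibitor wells for full effect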
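Assay system: Apoptosome proteins | Medium: pH 7.5 Hepes buffer with CHAPS, BSA, DTT | Also added: Cytochrome c and DEVD-Rh110 substrate | Times: 30 min plus 50 min, RT | Detection: Rhodamine 110 fluorescence at Ex 480/Em 540 nm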
MPTP inh: mitochondrial permeability transition pore inhibitors, primary screen, biochemical, isolated mouse mitochondria, absorbance; Ca2+ swelling absorbance, 30 min; inhibition, % at 10 µM; 1.4% of 360,000 active; AID 602449, 2012;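 active means inhibition of 50% or more, scaled per plate between neutral and stimulator controls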;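 further: 0% = DMSO wells given calcium and 100% = 1 mM EGTA wells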
MIN6 prolif: inducers of MIN6 beta-cell proliferation, primary screen, ATP luminescence, uHTS. MIN6 cells proliferation, ATPlite luminescence, 48 h; cells starved in 0.2% serum; 100% = growth in 10% serum. proliferation, % at 10 µM. 0.29% of 330,000 active. AID 2380, 2010;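 active means compounds whose signal lies at least 3.5 SD above the mean of all wells on their plate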;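 further: 0% = DMSO-treated cells in low-serum medium and 100% = 10% serum control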
iPSC survival up: enhancers of single-cell hiPSC survival, primary screen, ATPlite luminescence. 100% = ROCK inhibitor wells, 0% = DMSO. survival enhancement, % at 20 µM. AID 602274, 2012. 0.044% of 360,000 active; in the data active means survival enhancement above about 18%;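 further: cells exposed to compounds for 16 hours before the ATP read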
UBC13 inh: UBC13 polyubiquitin chain formation inhibitors, primary screen, biochemical, TR-FRET, uHTS; Ubiquitin-conjugating enzyme E2 N (Homo sapiens), P61088; inhibition, % at 20 µM; 0.47% of 330,000 active; in the data active means inhibition above about 45%, passing the limit was not always enough
The depositor's hits bear a star; · = not tested or not shown. Shown are actives, neighbours in structure and some others; about 3% of the full set was active somewhere.

SMILES	Granule exo inh	Apaf1 inhib	MPTP inh	MIN6 prolif	iPSC survival up	UBC13 inh
Cc1ccc(C(=O)c2no[n+]([O-])c2C(=O)c2ccc(C)cc2)cc1	68*	-9	-2	-6	-1	6
CCCCCc1ccc(OCCOCCn2c[n+](C)c3ccccc32)c(CCCCC)c1	40	·	48	·	-4	·
O=C(/C=C/c1ccccc1)NCC(=O)N/N=C/c1ccco1	76*	5	1	-2	0	-6
CCN(CC)C(=O)c1cn(CCC#N)nc1-c1ccc2ccccc2c1	-4	-4	-1	1	2	7
CCN(CC)CCC(=O)Nc1cccc2c1C(=O)c1ccccc1C2=O	56*	5	5	-4	0	-67
O=C(CN1N=C(c2ccccc2)CCC1=O)NCCN1CCc2ccccc2C1	-5	1	0	4.6*	-2	5
CCCCc1ccc(S(=O)(=O)NCCc2ccncc2)cc1	-1	20	12	-1	0	-4
COc1ccc(C2=NN(C(=O)CSc3nccn3C)C(c3ccco3)C2)cc1 (configuration not stated)	0	-7	0	-2	0	-7
CCCOc1cccc(NC(=O)c2c(-c3ccccc3)noc2C)c1	-4	17	3	-3	-1	-7
COc1cc(/C=C2/C(=O)N(c3ccc(C(=O)O)cc3)N=C2C)cc(OC)c1O	-7	78*	13	2	0	-123
O=C(C(O)c1ccc(Br)cc1)N1CCC(Nc2ccc3[nH]ncc3c2)CC1 (configuration not stated)	9	·	0	·	111*	·
Cc1sc2ncnc(NCC(c3ccccc3)N(C)C)c2c1C (configuration not stated)	14	6	4	0	0	5
COc1ccc(CC(=O)N2N=C(c3ccncc3)CC2(O)C(F)(F)F)cc1 (configuration not stated)	-10	-2	3	-4	29*	-5
CCOC(=O)N1CCN(C2=C(NS(=O)(=O)c3ccc(C)cc3)C(=O)c3ccccc3C2=O)CC1	2	86*	1	-4	0	-89
CNS(=O)(=O)c1cccc(C(=O)OCC(=O)NC(C)CCc2ccccc2)c1 (configuration not stated)	4	-1	1	-5	0	2
COc1cc2ccccc2cc1C(=O)Nc1sc2c(c1C(N)=O)CCN(C(C)C)C2	39	51*	0	-7	0	31
CCOC(=O)CCS(=O)(=O)c1nc(-c2ccccc2)cc(C(F)(F)F)n1	88*	2	-1	-6	-5	5
CCN(CC)CCNC(=O)c1ccc2c(c1NCCO)C(=O)c1ccccc1C2=O	13	54*	9	-4	-1	-267
COCCCn1c(SCCc2ccccc2)nc2cc(OC)c(OC)cc2c1=N	60*	16	-4	-7	0	27
CCc1cc2c(=O)c(-c3cnn(-c4ccccc4)c3)c(C)oc2cc1OCC(=O)Nc1cccc(C)c1	-1	-14	3	0	0	-19
O=c1c(Cl)c(Cl)cnn1Cc1nnc(-c2ccccc2Br)o1	24	12	0	-5	26*	-2
COc1cc(C2C(C#N)=C(N)N(N(C)C)C3=C2C(=O)CC(C)(C)C3)cc(OC)c1OC (configuration not stated)	5	-2	1	-2	2	-3
CC(/C=N/NC(=O)Cc1cc(=O)[nH][nH]1)=C\c1ccccc1	1	60*	2	-3	4	-2
COc1ccc(OCc2cc(C(=O)NCCN3CCCc4ccccc43)no2)c(Cl)c1	-2	27	-1	-6	0	4
O=S(=O)(Nc1ccc(O)c2ccccc12)c1cccs1	-1	52*	0	-6	-1	-14
C#CCOCCOCCOCCNc1nc(N2CCN(C(=O)CCCCCCCCCCNC(=O)Cn3cc(C[C@@H](C)O)nn3)CC2)nc(N2CCN(C(=O)CCCCCCCCCCNC(=O)[C@@H](CCSC)n3cc(CCO)nn3)CC2)n1	37	30	-1	-8	3	26

Source: PubChem
